For data set [1], the system named is HUVEC. Nature of the data set: Antiangiogenic activity in HUVEC assessed as decrease in VEGF-induced extremities at 1 ug/ml after 3 days. The class given is functional, cell-based. Particulars: Homo sapiens. An outline of the steps: (§1)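 HUVECs seeded on Cytodex 3 beads (400 cells/bead, 4 h at 37 °C with shaking, then 24 h), embedded in fibrin gel (fibrinogen 2.5 mg/mL, aprotinin 0.15 U/mL, thrombin) with VEGF; EGM-2 with VEGF 5 ng/mL, NHDF overlaid. Compound added after 1 h, medium renewed at 24 h then every 48 h. Imaged at 4× day 4; sprout network quantified by Angiogenesis Analyzer; ≥18 spheres, mean ± SEM, one-way ANOVA/Dunnett.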

For data set [2], the system named is HUVEC. Nature of the data set: Antiangiogenic activity in HUVEC assessed as decrease in VEGF-induced segments at 1 ug/ml after 3 days. Format: functional, cell-based. The settings on record: Homo sapiens. In a few lines:
as §1

The test system of data set [3] is HUVEC. Nature of the data set: Cytotoxicity against HUVEC at 1 ug/ml after 24 hrs by MTT assay. Format: cell-based. The settings on record: human. In a few lines:
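HUVECs (1.0 × 10^4/well) in EBM2 with 0.5% FBS, settled overnight at 37 °C, 5% CO2; compound at 1 μg/mL for 24 h. MTT added for 4 h at 37 °C, formazan dissolved in DMSO, absorbance read at 595 nm.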

Data set [4] has as its system HUVEC. Nature of the data set: Antiangiogenic activity in HUVEC assessed as decrease in VEGF-induced anchorage junctions at 1 ug/ml after 3 days. The settings on record: Homo sapiens. Format: functional, cell-based. An outline of the steps: as §1
The nature of data set [5]: Inhibition of TNFalpha-stimulated NF-kappaB (unknown origin) expressed in HEK293 cells incubated for 30 mins followed by TNFalpha stimulation for 4 hrs by luciferase reporter gene based luminescence assay. The class given is cell-based. The settings on record: Homo sapiens.
Data set [6] has as its system HUVEC. Nature of the data set: Antiangiogenic activity in HUVEC assessed as decrease in VEGF-induced number of total capillary length at 1 ug/ml after 3 days. The class given is functional, cell-based. The settings on record: Homo sapiens. An outline of the steps:
as §1

The record followed here is ChEMBL document CHEMBL4196133, “NF-κB and Angiogenesis Inhibitors from the Aerial Parts of Chresta martii” (J Nat Prod, 2018).

Activity calls are given as the source filed them. No cut-off for these calls is given here.

Turning to `CC(=O)OCC1=C2[C@@H](OC(C)=O)C[C@@](C)(OC(C)=O)C(=O)CC[C@@]3(C)O[C@H]3[C@H]2OC1=O`, the result with HUVEC [1], with HUVEC [2], in the data set with HUVEC [4] and with HUVEC [6] was Active. Also, in the data set with HUVEC [3], the Activity entry is “Non-Toxic”. For the same compound, in data set [5], the IC50 was 6500 nM.
As to `CC(=O)OCC1=C2/C(=C/[C@]3(C)CC[C@@](O)(O3)[C@@](C)(O)C[C@H]2OC(C)=O)OC1=O`, the outcome in the data set with HUVEC [1], in the data set on HUVEC [2], in the data set with HUVEC [4] and with HUVEC [6] was Active. Also, the Activity result in the data set with HUVEC [3] is “Non-Toxic”. In data set [5], the IC50 came to 1800 nM.
Turning to `CC(=O)O[C@@H]1C[C@@](C)(OC(C)=O)C(=O)CC[C@@]2(C)O[C@@H]2C2OC(=O)C(CO)=C21` (some centres not stated), the result in the data set on HUVEC [1], in the data set on HUVEC [2], in the data set on HUVEC [4] and in the data set on HUVEC [6] was Active. The Activity result with HUVEC [3] is on record as “Non-Toxic”. This compound also displayed an IC50 in data set [5] of 2400 nM.
On to `C=C1C(=O)O[C@H]2[C@@H]1CC/C(C)=C\CC[C@@]1(C)O[C@@H]21`, for which, in data set [5], the IC50 was 700 nM.
As to `CCC(=O)O[C@H]1C[C@@](C)(OC(C)=O)C(=O)CC[C@@]2(C)O[C@H]2[C@H]2OC(=O)C(COC(C)=O)=C12`, in the data set with HUVEC [3], the Activity result is on record as “Non-Toxic”. For the same compound, in data set [5], the midpoint of inhibition, the IC50, lay at 5100 nM.
The like results for `CC(=O)OCC1=C2[C@@H](O)C[C@@](C)(OC(C)=O)C(=O)CC[C@@]3(C)O[C@H]3[C@H]2OC1=O` were, in that order, “Non-Toxic” and 7800 nM.
As to `C[C@@]12/C=C3\OC(=O)C(CO)=C3[C@@H](O)C[C@@](C)(O)[C@@](O)(CC1)O2`, the result in the data set with HUVEC [1], in the data set on HUVEC [2], in the data set with HUVEC [4] and with HUVEC [6] was Active. Also, the Activity entry with HUVEC [3] is “Non-Toxic”. Also, 2200 nM corresponded to half-maximal inhibition in data set [5] (IC50).
Compound `CC(=O)OCC1=C2[C@@H](OC(C)=O)C[C@@](C)(OC(C)=O)[C@@]3(O)CC[C@@](C)(O)[C@H](OC(C)=O)[C@@]23OC1=O` yielded an IC50 in data set [5] of 13600 nM.
Take `CC(=O)OCC1=C2/C(=C/[C@]3(C)CC[C@@](O)(O3)[C@](C)(O)C[C@@H]2O)OC1=O`: the outcome in the data set on HUVEC [1], with HUVEC [2], in the data set with HUVEC [4] and in the data set with HUVEC [6] was Active. For the same compound, in the data set on HUVEC [3], the Activity entry was “Non-Toxic”. In addition, in data set [5], the IC50 was determined as 700 nM.
For the compound `COc1ccc(-c2cc(=O)c3c(O)cc(O)cc3o2)cc1OC`, the Activity result in the data set with HUVEC [3] was “Non-Toxic”.
